High-throughput results (PubChem)
Hits are enriched below; roughly 3.6% of the tested compounds scored in any of these assays.
ATG4B inhibitor: ATG4B protease inhibitors, primary screen, biochemical, fluorescence, uHTS | inhibition, % at 8.33 µM | Cysteine protease ATG4B (Homo sapiens), Q9Y4P1 | 340,000 compounds, 0.51% hits | ATG4B cleavage of LC3-PLA2, NBD-HPC fluorescence, 1 h; in the data active means inhibition above about 40%
SENP1 inh: human SENP1 catalytic domain inhibitors, primary screen, biochemical, FRET, uHTS. 360,000 compounds, 0.21% hits. inhibition, % at 10 µM. recombinant SENP1 catalytic domain, CyPet-SUMO1-YPet FRET cleavage. Sentrin-specific protease 1 (Homo sapiens), Q9P0U3;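 active means inhibition at least 30% at 10 µM, raw YFP signal under a set limit, fluorescence ratio 0.5 to 1.5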
Target sequence (Q9P0U3 419-644 limits assumed): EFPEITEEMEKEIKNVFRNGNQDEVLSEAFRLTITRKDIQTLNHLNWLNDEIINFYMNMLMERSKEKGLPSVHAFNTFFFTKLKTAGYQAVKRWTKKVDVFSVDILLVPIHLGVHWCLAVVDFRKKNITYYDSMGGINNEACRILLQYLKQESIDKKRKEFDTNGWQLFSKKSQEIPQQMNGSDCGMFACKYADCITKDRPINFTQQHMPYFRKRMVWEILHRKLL
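System: Recombinant human SENP1 catalytic domain, His6-tagged | Incubation: Enzyme reaction for 50 min at room temperature, dark | Medium: Tris pH 8 with BME, BSA, NP40 and catalase | Also added: 25 nM SUMO1 FRET substrate | Compound: 10 µM single point, 0.5% DMSO | Measured by: FRET fluorescence in CFP and YFP emission channels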
NadD block: inhibitors of S. aureus NadD, primary screen, biochemical, colorimetric, uHTS | 360,000 compounds, 0.78% hits | purified NadD enzyme, colorimetric absorbance read-out | inhibition, % at 20 µM; in the data active means inhibition above about 26%
UCH37 inh: inhibitors of human UCH37 deubiquitinase, primary screen, biochemical, Ub-AMC cleavage, fluorescence; inhibition, % (no concentration beside the values); Ubiquitin carboxyl-terminal hydrolase isozyme L5 (Homo sapiens), Q9Y5K5; 330,000 compounds, 0.33% hits; purified proteasome/UCH37; AID 588478, 2011;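 active means mean inhibition over replicate wells above about 20%, limit read from the data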
Target sequence (Q9Y5K5 whole entry, looked up): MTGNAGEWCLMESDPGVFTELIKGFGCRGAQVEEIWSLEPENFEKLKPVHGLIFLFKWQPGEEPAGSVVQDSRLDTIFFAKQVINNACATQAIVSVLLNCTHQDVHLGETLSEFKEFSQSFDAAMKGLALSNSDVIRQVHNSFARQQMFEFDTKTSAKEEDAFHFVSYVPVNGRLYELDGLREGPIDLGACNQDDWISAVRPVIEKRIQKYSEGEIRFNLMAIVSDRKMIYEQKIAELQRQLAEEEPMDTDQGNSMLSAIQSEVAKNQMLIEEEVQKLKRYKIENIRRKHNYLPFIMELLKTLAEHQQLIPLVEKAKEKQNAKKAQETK
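Reagent: Ub-AMC substrate; assay system: Proteasome-associated human UCH37 deubiquitinase; controls: no-proteasome and no-compound wells; read-out: % inhibition of Ub-AMC cleavage fluorescence; timing: 30 min preincubation with enzyme, 25 min cleavage at room temperature; signal: AMC fluorescence from Ub-AMC cleavage, excitation 355 nm, emission 460 nm; buffer or medium: Tris-HCl pH 7.4 plus ovalbumin, ATP-MgCl2, DTT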
NR3A LBD binder: binders of NR3A ligand-binding domain, primary screen, biophysical, differential scanning fluorimetry, uHTS | Glutamate receptor ionotropic, NMDA 3A (GRIN3A) ligand-binding domain | NR3A LBD differential scanning fluorimetry, Tm shift; 0% = protein alone, 100% = glycine-bound protein | Tm shift relative to glycine control, % at 25 µM | 340,000 compounds, 2.5% hits | AID 1259313, 2017;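 active means melting temperature shift of at least 10% of the positive control shift, at one fixed dose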
NadD inh conf: inhibitors of S. aureus NadD, confirmation, biochemical, colorimetric, single concentration. inhibition, % at 20 µM. 2,000 compounds, 13% hits. purified S. aureus NadD, colorimetric enzyme assay. shares compounds with NadD block; in the data active means inhibition mostly above about 42%, no sharp cut-off; inactive means mostly below about 42%
A number is an active result.

Screening NC(=O)c1c(NC(=O)COC(=O)c2ccc(S(=O)(=O)Nc3ccccc3)cc2)sc2c1CCCC2 returned ATG4B inhibitor inactive, SENP1 inh inactive, NadD block 35, UCH37 inh inactive, NR3A LBD binder inactive and NadD inh conf inactive.
COc1cc(C2C(C#N)=C(N)Oc3c2ccc2ccccc32)ccc1OCC(=O)Nc1ccc(C)cc1 (configuration not stated) was read as ATG4B inhibitor inactive, SENP1 inh inactive, NadD block 40, UCH37 inh inactive, NR3A LBD binder inactive and NadD inh conf inactive.
Fc1ccc(-c2nc3c4ccccc4ccn3c2Cc2ccccc2C(F)(F)F)cc1 was read as SENP1 inh inactive and NadD block inactive.
`COc1ccc(-c2cc(C(=O)Nc3cccc(S(=O)(=O)NCc4ccco4)c3)c3ccccc3n2)cc1OC` gave ATG4B inhibitor inactive, SENP1 inh inactive, NadD block 58, NR3A LBD binder inactive and NadD inh conf 45.
For O=C(O)/C=C/c1ccc([N+](=O)[O-])o1 the results were ATG4B inhibitor inactive, SENP1 inh inactive, NadD block inactive, UCH37 inh inactive and NR3A LBD binder inactive.
Screening O=[N+]([O-])c1ccc2[nH]cc(S(=O)(=O)N3CCN(c4cccc(Cl)c4)CC3)c2c1 returned ATG4B inhibitor inactive, SENP1 inh inactive, NadD block 31, UCH37 inh inactive, NR3A LBD binder 27 and NadD inh conf inactive.
`C#Cc1ccc([C@@H]2C=C(C(=O)NCc3ccccc3)O[C@H](OCCCCO)C2)cc1` gave ATG4B inhibitor inactive, SENP1 inh inactive, NadD block 39, UCH37 inh inactive, NR3A LBD binder inactive and NadD inh conf inactive.
Cc1cc(C(=O)NN=Cc2cccnc2)n[nH]1 was read as UCH37 inh inactive.
CCOc1cccc(-c2c(C(=O)N/N=C(\C)c3ccncc3)nnn2-c2nonc2N)c1 was read as ATG4B inhibitor inactive, SENP1 inh inactive, NadD block inactive and NR3A LBD binder inactive.
`O=C(c1ccc(-c2nnc(Nc3cccc(Cl)c3)c3ccccc23)cc1)N1C[C@H]2C[C@H](C1)c1cccc(=O)n1C2` gave ATG4B inhibitor inactive, SENP1 inh inactive, NadD block 28, UCH37 inh inactive, NR3A LBD binder inactive and NadD inh conf inactive.
`O=C(Cc1ccccc1)NN=Cc1cc(Br)c(Br)o1` gave UCH37 inh inactive.
COc1cccc(C2C3=C(CCCC3=O)Nc3[nH]n(-c4ccccc4)c(=O)c32)c1 (configuration not stated) was read as ATG4B inhibitor inactive, SENP1 inh inactive, NadD block inactive, UCH37 inh inactive and NR3A LBD binder inactive.
O=C(Nc1ccc2ccccc2c1)c1cccc2ccccc12 was read as ATG4B inhibitor inactive, SENP1 inh inactive, NadD block inactive, UCH37 inh inactive and NR3A LBD binder inactive.
Screening COc1cc(C=Nn2c(-c3n[nH]c4c3CCC4)n[nH]c2=S)ccc1O returned UCH37 inh inactive.
Screening NC(=S)NN=C1c2cc(Cl)ccc2-c2c1cc(Cl)cc2[N+](=O)[O-] returned ATG4B inhibitor inactive, SENP1 inh inactive, NadD block 35, NR3A LBD binder 12 and NadD inh conf inactive.
Screening CCOc1ccccc1Nc1nc(-c2sc(NC(=O)c3ccco3)nc2C)cs1 returned ATG4B inhibitor inactive, SENP1 inh inactive, NadD block 31, UCH37 inh inactive, NR3A LBD binder inactive and NadD inh conf inactive.
`Cn1c(SCC(=O)c2ccc(-c3ccccc3)cc2)nnc1-c1ccco1` gave ATG4B inhibitor inactive, SENP1 inh inactive, NadD block 32, UCH37 inh inactive, NR3A LBD binder inactive and NadD inh conf inactive.
Screening CNS(=O)(=O)c1ccc(NC(=O)Nc2cccc(F)c2)cc1 returned ATG4B inhibitor inactive, SENP1 inh inactive, NadD block inactive, UCH37 inh inactive and NR3A LBD binder inactive.
For Oc1ccc(C[C@H]2CN([C@@H](Cc3ccc(O)cc3)CN3CCC[C@@H]3CN3C(=S)NC[C@@H]3Cc3ccccc3)C(=S)N2CCc2ccccc2)cc1 the results were SENP1 inh inactive, NadD block 40 and NadD inh conf inactive.
For CCn1cc(C(=O)OCC(=O)c2ccccc2)c(=O)c2ccc(C)nc21 the results were ATG4B inhibitor inactive, SENP1 inh inactive, NadD block inactive, UCH37 inh inactive and NR3A LBD binder inactive.
`COc1ccc(OCC(=O)Nc2nc3c(s2)CCCC3)cc1` gave ATG4B inhibitor inactive, SENP1 inh inactive, NadD block inactive, UCH37 inh inactive and NR3A LBD binder inactive.
For O=C(Nc1ccn(CCCN(CCCn2ccc(NC(=O)OCc3ccccc3)nc2=O)CCc2cc3ccccc3[nH]2)c(=O)n1)OCc1ccccc1 the results were ATG4B inhibitor inactive, SENP1 inh inactive, NadD block 70, NR3A LBD binder inactive and NadD inh conf 55.
O=C(N[C@@H](Cc1ccccc1)C(=O)OCc1ccccc1)c1nc[nH]c1C(=O)N1CCN(c2ccccc2)CC1 was read as ATG4B inhibitor inactive, SENP1 inh inactive, NadD block 30, UCH37 inh inactive, NR3A LBD binder inactive and NadD inh conf inactive.
For Cc1ccc(C(=O)OCc2nc3ccsc3c(=O)[nH]2)o1 the results were ATG4B inhibitor inactive, SENP1 inh inactive, NadD block inactive, UCH37 inh inactive and NR3A LBD binder inactive.
`Nc1nonc1-n1nnc(C(=O)N/N=C/c2ccc(OCc3ccccc3)cc2)c1CNc1ccccc1` gave ATG4B inhibitor inactive, SENP1 inh inactive, NadD block 39, NR3A LBD binder 31 and NadD inh conf inactive.
Screening COc1ccccc1/C=C/C=N/n1c(-c2cc(-c3ccccc3)n[nH]2)n[nH]c1=S returned ATG4B inhibitor inactive, SENP1 inh inactive, NadD block 36, NR3A LBD binder inactive and NadD inh conf inactive.
For Cc1ccc(-c2nsc3c(N4CCC(C(N)=O)CC4)ncnc23)cc1 the results were ATG4B inhibitor inactive, SENP1 inh inactive, NadD block 31, UCH37 inh inactive, NR3A LBD binder inactive and NadD inh conf inactive.
For O=C(c1ccc(N2CCCCC2)c([N+](=O)[O-])c1)N(c1ccccn1)c1ccccn1 the results were ATG4B inhibitor inactive, SENP1 inh inactive, NadD block inactive, UCH37 inh inactive and NR3A LBD binder inactive.
`O=C(NN=Cc1ccc(Br)cc1)c1ccc(NC(=O)c2ccccc2)cc1` gave UCH37 inh inactive.
Cc1c(N2C(=O)/C(=C3/C(=O)N(C)c4ccccc43)SC2=S)c(=O)n(-c2ccccc2)n1C was read as ATG4B inhibitor inactive, SENP1 inh inactive, NadD block inactive, UCH37 inh inactive and NR3A LBD binder inactive.
Screening O=C1Nc2ccccc2N(C(=O)c2c(F)cccc2F)C1c1nc2ccccc2[nH]1 (configuration not stated) returned SENP1 inh inactive and NadD block inactive.
